Measured values reported in ChEMBL document CHEMBL1137088, “Distamycin analogues with enhanced lipophilicity: synthesis and antimicrobial activity” (2004).
Converted amounts (≈) assume the structure as drawn. “And” between values parts separate entries of the source, which are not always exact repeats. Equal entries are not always repeated. The source made the active and inactive calls. The calls are words filed in the database; no cut-off is given here.

Experiments:
[1] = test system: Enterobacter cloacae; assay: Antibacterial activity against Enterobacter cloacae NCTC 10005 strain.; format: functional, organism-based
[2] = test system: Aspergillus niger; assay: Antifungal activity against Aspergillus niger IMI17454 strain; na = not active; format: functional
[3] = test system: Staphylococcus aureus; assay: Antibacterial activity against MRSA PHLS M1 strain; na = not active; format: functional, organism-based
[4] = test system: Aspergillus nidulans; assay: Antifungal activity against Aspergillus nidulans CABI 0160037 strain; na = not active; format: functional
[5] = test system: Klebsiella aerogenes; assay: Antibacterial activity against Klebsiella aerogenes WRL CN 345 strain; na = not active; format: functional, organism-based
[6] = Antifungal activity against Candida albicans NCPF 3179 strain; na = not active; format: functional
[7] = test system: Staphylococcus aureus; assay: Antibacterial activity against Staphylococcus aureus NCTC 6571 strain.; format: functional
[8] = test system: Mycolicibacterium fortuitum; assay: Antibacterial activity against Mycobacterium fortuitum NCTC 10394 strain; na = not active; format: functional, organism-based
[9] = Antibacterial activity against Proteus vulgaris NCTC 4175 strain; na = not active; format: functional
[10] = test system: Enterococcus faecalis; assay: Antibacterial activity against Streptococcus faecalis NCTC 775 strain; na = not active; format: functional, organism-based
[11] = test system: Escherichia coli; assay: Antibacterial activity against Escherichia coli NCTC 9001 strain.; format: functional, organism-based
[12] = test system: Aspergillus niger; assay: Antifungal activity against Aspergillus niger IMI17454 strain.; format: functional
[13] = test system: Proteus vulgaris; assay: Antibacterial activity against Proteus vulgaris NCTC 4175 strain.; format: functional
[14] = test system: Klebsiella aerogenes; assay: Antibacterial activity against Klebsiella aerogenes WRL CN 345 strain.; format: functional, WRL CN 375
[15] = test system: Candida albicans; assay: Antifungal activity against Candida albicans NCPF 3179 strain.; format: functional
[16] = Antibacterial activity against Enterobacter cloacae NCTC 10005 strain; format: functional
[17] = test system: Enterococcus faecalis; assay: Antibacterial activity against Streptococcus faecalis NCTC 775 strain.; format: functional
[18] = test system: Staphylococcus aureus; assay: Antibacterial activity against methicillin-resistant Staphylococcus aureus (MRSA) PHLS M1 strain.; format: functional
In short: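 Read-out is the minimum inhibitory concentration, reported in µM. Amoxycillin is tested alongside as the reference antibiotic.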

[19] = test system: Escherichia coli; assay: Antibacterial activity against Escherichia coli NCTC 9001 strain; format: functional
[20] = test system: Mycolicibacterium fortuitum; assay: Antibacterial activity against Mycobacterium fortuitum NCTC 10394 strain.; format: functional
[21] = test system: Aspergillus nidulans; assay: Antifungal activity against Aspergillus nidulans CABI 0160037 strain; format: functional
[22] = test system: Mycolicibacterium fortuitum; assay: Antibacterial activity against Mycobacterium fortuitum NCTC 10394 strain=; format: functional
[23] = test system: Enterococcus faecalis; assay: Antibacterial activity against Streptococcus faecalis NCTC 775 strain=; format: functional
[24] = test system: Staphylococcus aureus; assay: Antibacterial activity against Staphylococcus aureus NCTC 6571 strain; na = not active; format: functional, organism-based
[25] = Aspergillus niger, read-out: MIC
[26] = Klebsiella aerogenes, WRL CN 375, read-out: MIC
[27] = Candida albicans, read-out: MIC

Compound | MIC [1] | MIC [3] | MIC [4] | MIC [6] | MIC [7] | MIC [8] | MIC [9] | MIC [10] | MIC [11] | MIC [12, 25] [µM] | MIC [13] [µM] | MIC [14, 26] [µM] | MIC [15, 27] [µM] | MIC [16] [µM] | MIC [17] [µM] | MIC [18] [µM] | MIC [19] [µM] | MIC [20] [µM] | MIC [21] [µM] | also measured
CCn1cc(NC(=O)c2nc(NC(=O)c3nc(NC=O)cn3CC)cn2CC)nc1C(=O)NCCCN(C)C | inactive | inactive | inactive | inactive | 19 µM (≈ 10.3 µg/mL) | inactive | inactive | inactive | inactive |  |  |  |  |  |  |  |  |  |  | MIC [2]: inactive; MIC [5]: inactive
CC(=O)Nc1cc(C(=O)Nc2cc(C(=O)Nc3cc(C(=O)NCCCN(C)C)n(C)c3)n(C)c2)c(C)s1 | inactive | inactive | inactive | inactive | 156 µM (not active) (≈ 82.3 µg/mL) | inactive |  | inactive | inactive | 156 (≈ 82.3 µg/mL) | 156 (≈ 82.3 µg/mL) | 156 (≈ 82.3 µg/mL) |  |  |  |  |  |  |  | 
CC(=O)Nc1nc(C(=O)Nc2cc(C(=O)Nc3nc(C(=O)NCCCN(C)C)c(C(C)C)s3)n(C)c2)c(C(C)C)s1 |  |  |  |  | 4.3 µM (≈ 2.59 µg/mL) |  |  |  |  | 4.3 (≈ 2.59 µg/mL) | 69.8 (≈ 42.1 µg/mL) | 69.8 (≈ 42.1 µg/mL) | 34.9 (≈ 21 µg/mL) | 69.8 (≈ 42.1 µg/mL) | 4.3 (≈ 2.59 µg/mL) | 4.3 (≈ 2.59 µg/mL) | 70 (≈ 42.2 µg/mL) | 17.5 (≈ 10.5 µg/mL) |  | 
COc1cccc(C(=O)Nc2nc(C(=O)Nc3cc(C(=O)Nc4cc(C(=O)NCCCN(C)C)n(C)c4)n(C)c3)c(C(C)C)s2)c1 |  |  |  |  | 32.7 µM (≈ 21.2 µg/mL) |  |  |  |  | 131 (≈ 85 µg/mL) | 65.5 (≈ 42.5 µg/mL) | 32.7 (≈ 21.2 µg/mL) | 131 (≈ 85 µg/mL) | 131 (≈ 85 µg/mL) | 32.7 (≈ 21.2 µg/mL) | 32.7 (≈ 21.2 µg/mL) | 65.5 (≈ 42.5 µg/mL) | 65.5 (≈ 42.5 µg/mL) | 131 (≈ 85 µg/mL) | 
COc1cccc(C(=O)Nc2cc(C(=O)Nc3cc(C(=O)Nc4cc(C(=O)NCCCN(C)C)n(C)c4)n(C)c3)n(C)c2)c1 | inactive | inactive |  | inactive | 69.8 µM (≈ 42.1 µg/mL) |  | inactive |  | inactive | 140 (≈ 84.4 µg/mL) |  | 140 (≈ 84.4 µg/mL) |  |  |  |  |  |  | 69.8 (≈ 42.1 µg/mL) | MIC [22]: 140 µM (≈ 84.4 µg/mL); MIC [23]: 140 µM (≈ 84.4 µg/mL)
Cn1cc(NC(=O)c2cc(NC(=O)c3cc(NC=O)cn3C)cn2C)cc1C(=O)NCCCN1CCCC1 |  | inactive |  |  | 1200 µM (≈ 627 µg/mL) |  |  | inactive |  | 157 (≈ 82 µg/mL) | 157 (≈ 82 µg/mL) | 157 (≈ 82 µg/mL) | 157 (≈ 82 µg/mL) | 157 (≈ 82 µg/mL) |  |  | 157 (≈ 82 µg/mL) | 78.5 (≈ 41 µg/mL) | 157 (≈ 82 µg/mL) | 
CC(=O)Nc1cc(C(=O)Nc2cc(C(=O)Nc3cc(C(=O)NCCCN(C)C)n(C)c3)n(C(C)C)c2)n(C)c1 | inactive | inactive | inactive |  |  | inactive | inactive | inactive | inactive |  | 153 (≈ 82.4 µg/mL) | 153 (≈ 82.4 µg/mL) | 153 (≈ 82.4 µg/mL) |  | 73.5 (≈ 39.6 µg/mL) |  |  | 147 (≈ 79.2 µg/mL) |  | MIC [24]: inactive; MIC [15]: 147 µM (≈ 79.2 µg/mL); MIC [12]: 153 µM and 73.5 µM; MIC [14]: 147 µM (≈ 79.2 µg/mL)
CN(C)CCCNC(=O)c1cc(NC(=O)c2cc(NC(=O)c3cc(NC=O)cn3C)cn2C)cn1C | inactive | inactive | inactive | inactive | 10 µM (≈ 4.97 µg/mL) | inactive |  |  | inactive |  | 164 (≈ 81.4 µg/mL) |  |  |  | 0.31 (≈ 0.154 µg/mL) |  |  |  |  | MIC [2]: inactive; MIC [5]: inactive
CC(C)n1cc(NC(=O)c2cc(NC=O)cn2C)cc1C(=O)Nc1cc(C(=O)NCCCN(C)C)n(C)c1 | inactive |  | inactive | inactive |  | inactive |  |  | inactive | 157 (≈ 82.4 µg/mL) | 157 (≈ 82.4 µg/mL) | 39.1 (≈ 20.5 µg/mL) |  |  | 157 (≈ 82.4 µg/mL) | 157 (≈ 82.4 µg/mL) |  |  |  | MIC [24]: inactive
